Data reported in the array DNA melting data of Ke et al. (doi:10.1101/2024.01.08.574731).

What was measured:
[1] = folding enthalpy; higher = less favourable; fluorescence melt of hairpins on a sequencing array, two-state fit; settings: sodium 0.088 M
Summary of the method: (§1)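 On a sequenced MiSeq flow cell, library hairpins with annealed Cy3 and quencher oligos were imaged for Cy3 fluorescence in 2.5 °C steps up to 60 °C, in 50 mM Na-HEPES pH 8.0, 25 mM NaCl. Normalisation used pre-quench Cy3 and control constructs. Bootstrapped two-state fits gave melting temperature and folding enthalpy, combined by inverse variance across four replicates and with fitted temperatures raised by 9.35 °C to match UV melts.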

[2] = melting temperature; fluorescence melt of hairpins on a sequencing array, two-state fit, raised by 9.35 °C to match UV melts; settings: sodium 0.088 M
Summary of the method: as §1

GGCGCCACGAAAGTGGCC (((..(((....))))))
folding enthalpy [1]: -6.73 kcal/mol
Tm [2]: 48.8 °C

GGCGCCCGAAAGGGGCC (((.(((....))))))
folding enthalpy [1]: -17.2 kcal/mol
Tm [2]: 67.4 °C

GGCGCCGAAAGGCCAGCC ((((((....)))..)))
folding enthalpy [1]: -21.1 kcal/mol
Tm [2]: 61 °C

GGCGCCGAAAGGCGTGCC ((((((....)))..)))
folding enthalpy [1]: -9.73 kcal/mol
Tm [2]: 54.2 °C

GGCGCCGAAAGGCTAGCC ((((((....)))..)))
folding enthalpy [1]: -21.6 kcal/mol
Tm [2]: 61.7 °C

GGCGCCGAAAGGCTGCC ((((((....))).)))
folding enthalpy [1]: -19.4 kcal/mol
Tm [2]: 67.1 °C

GGCGCCGCGAAAGCGGCC (((..(((....))))))
folding enthalpy [1]: -5.39 kcal/mol
Tm [2]: 49.1 °C

GGCGCCTCGAAAGAGGCC (((..(((....))))))
folding enthalpy [1]: -8.15 kcal/mol
Tm [2]: 50.5 °C

GGCGCTGCGAAAGCAGCC (((..(((....))))))
folding enthalpy [1]: -6.28 kcal/mol
Tm [2]: 58.1 °C

GGCGCTGGAAACGGCGTC (.(((.(....).))).)
folding enthalpy [1]: -28 kcal/mol
Tm [2]: 54.3 °C

GGCGGACGAAAGTCGCC (((.(((....))))))
folding enthalpy [1]: -28.2 kcal/mol
Tm [2]: 68.5 °C

GGCGGAGGAAACCCCGCC (((((.(....).)))))
folding enthalpy [1]: -33.4 kcal/mol
Tm [2]: 64.5 °C

GGCGGCGAAAGCCATGCC ((((((....)))..)))
folding enthalpy [1]: -16.5 kcal/mol
Tm [2]: 59.8 °C

GGCGGCGAAAGCCTAGCC ((((((....)))..)))
folding enthalpy [1]: -21.3 kcal/mol
Tm [2]: 60.8 °C

GGCGGCGCGAAAGCGGCC (((..(((....))))))
folding enthalpy [1]: -9.35 kcal/mol
Tm [2]: 59.5 °C

GGCGGGCCGAAAGGCGCC (((..(((....))))))
folding enthalpy [1]: -13.2 kcal/mol
Tm [2]: 62.3 °C

GGCGGGGGAAACCCCGTC (.(((((....))))).)
folding enthalpy [1]: -22.7 kcal/mol
Tm [2]: 65.1 °C

GGCGGGGGAAACCCTGCC (((.(((....))).)))
folding enthalpy [1]: -27 kcal/mol
Tm [2]: 65.2 °C

GGCGGTCGAAAGACGGCC (((.(((....))).)))
folding enthalpy [1]: -34.5 kcal/mol
Tm [2]: 68.2 °C

GGCGGTGGAAACACCGTC (.(((((....))))).)
folding enthalpy [1]: -23.9 kcal/mol
Tm [2]: 65.8 °C

GGCGTACCGAAAGGTGCC (((..(((....))))))
folding enthalpy [1]: -33.2 kcal/mol
Tm [2]: 54.7 °C

GGCGTATCGAAAGATGCC (((..(((....))))))
folding enthalpy [1]: -22.5 kcal/mol
Tm [2]: 47.9 °C

GGCGTCCCGAAAGGGGCC (((..(((....))))))
folding enthalpy [1]: -14.3 kcal/mol
Tm [2]: 50.4 °C

GGCGTCGAAAGACCCGCC ((((((....)))..)))
folding enthalpy [1]: -17.5 kcal/mol
Tm [2]: 55.3 °C

GGCGTCGAAAGACTGCC ((((((....))).)))
folding enthalpy [1]: -36.4 kcal/mol
Tm [2]: 57 °C

GGCGTGACGAAAGTCGCC (((..(((....))))))
folding enthalpy [1]: -21.1 kcal/mol
Tm [2]: 57.5 °C

GGCGTGGGAAACCACACC ((.((((....)))).))
folding enthalpy [1]: -35.3 kcal/mol
Tm [2]: 50.5 °C

GGCGTTGGAAACAACACC ((.((((....)))).))
folding enthalpy [1]: -33.6 kcal/mol
Tm [2]: 46.7 °C

GGCGTTGGAAACAACGTC (.(((((....))))).)
folding enthalpy [1]: -25.4 kcal/mol
Tm [2]: 57.8 °C

GGCGTTGGAAACAGCGTC (.((.((....)).)).)
folding enthalpy [1]: -21.9 kcal/mol
Tm [2]: 44.6 °C

GGCTAAACGAAAGTTGCC (((..(((....))))))
folding enthalpy [1]: -22.5 kcal/mol
Tm [2]: 47.6 °C

GGCTAACCGAAAGGTGCC (((..(((....))))))
folding enthalpy [1]: -22.4 kcal/mol
Tm [2]: 53.6 °C

GGCTAACGAAAGTTCGCC (((.(((....))).)))
folding enthalpy [1]: -44.2 kcal/mol
Tm [2]: 52.9 °C

GGCTAACGAAAGTTGGCC (((.(((....))).)))
folding enthalpy [1]: -44.2 kcal/mol
Tm [2]: 60.1 °C

GGCTAACGAAAGTTTGCC (((.(((....))).)))
folding enthalpy [1]: -61 kcal/mol
Tm [2]: 54.7 °C

GGCTACGAAAGTAACGCC ((((((....)))..)))
folding enthalpy [1]: -22.8 kcal/mol
Tm [2]: 46.1 °C

GGCTACGAAAGTACAGCC ((((((....)))..)))
folding enthalpy [1]: -26.9 kcal/mol
Tm [2]: 48 °C

GGCTACGAAAGTATGGCC ((((((....)))..)))
folding enthalpy [1]: -25.7 kcal/mol
Tm [2]: 47.3 °C

GGCTACGGAAACGTGGTC (.(.(((....))).).)
folding enthalpy [1]: -27.8 kcal/mol
Tm [2]: 42 °C

GGCTATCGAAAGATTGCC (((.(((....))).)))
folding enthalpy [1]: -41.3 kcal/mol
Tm [2]: 55.7 °C

GGCTATGGAAACACAGCC ((((.((....)).))))
folding enthalpy [1]: -29.9 kcal/mol
Tm [2]: 43.2 °C

GGCTCAACGAAAGTTGCC (((..(((....))))))
folding enthalpy [1]: -13.7 kcal/mol
Tm [2]: 38.2 °C

GGCTCAGAAATGAGCC ((((((....))))))
folding enthalpy [1]: -38.9 kcal/mol
Tm [2]: 67 °C

GGCTCCCGAAAGGGTGCC (((.(((....))).)))
folding enthalpy [1]: -40 kcal/mol
Tm [2]: 67.6 °C

GGCTCCGAAAGGAAAGCC ((((((....)))..)))
folding enthalpy [1]: -30.1 kcal/mol
Tm [2]: 54.3 °C

GGCTCCGAAAGGAATGCC ((((((....)))..)))
folding enthalpy [1]: -26.9 kcal/mol
Tm [2]: 51.3 °C

GGCTCCGAAAGGACGGCC ((((((....)))..)))
folding enthalpy [1]: -20.8 kcal/mol
Tm [2]: 51.2 °C

GGCTCCGAAAGGAGCGCC ((((((....)))..)))
folding enthalpy [1]: -6.52 kcal/mol
Tm [2]: 68.6 °C

GGCTCCGAAAGGAGGGCC ((((((....)))..)))
folding enthalpy [1]: -15.8 kcal/mol
Tm [2]: 52.5 °C

GGCTCCGGAAACGGAGTC (.(((((....))))).)
folding enthalpy [1]: -30.1 kcal/mol
Tm [2]: 60.8 °C

GGCTCCGGAAACGGGGTC (.(.(((....))).).)
folding enthalpy [1]: -25.1 kcal/mol
Tm [2]: 49 °C

GGCTCCTCGAAAGAGGCC (((..(((....))))))
folding enthalpy [1]: -14 kcal/mol
Tm [2]: 39.5 °C

GGCTCGCGAAAGCGGCC (((.(((....))))))
folding enthalpy [1]: -19.2 kcal/mol
Tm [2]: 66.5 °C

GGCTCGGGAAACTGGGCC (((.(.(....).).)))
folding enthalpy [1]: -36.7 kcal/mol
Tm [2]: 48.9 °C

GGCTCTCGAAAGAGCGCC (((.(((....))).)))
folding enthalpy [1]: -34.6 kcal/mol
Tm [2]: 56.4 °C

GGCTGAACGAAAGTTGCC (((..(((....))))))
folding enthalpy [1]: -24.6 kcal/mol
Tm [2]: 46.9 °C

GGCTGAGGAAACCCAGCC (((((.(....).)))))
folding enthalpy [1]: -41.9 kcal/mol
Tm [2]: 55 °C

GGCTGAGGAAACTCAACC ((.((((....)))).))
folding enthalpy [1]: -32.5 kcal/mol
Tm [2]: 41.2 °C

GGCTGCGAAAGCACGCC ((((((....))).)))
folding enthalpy [1]: -29.6 kcal/mol
Tm [2]: 65.2 °C

GGCTGCGAAAGCATGCC ((((((....))).)))
folding enthalpy [1]: -21.6 kcal/mol
Tm [2]: 66.7 °C

GGCTGCGAAAGCATTGCC ((((((....)))..)))
folding enthalpy [1]: -19.5 kcal/mol
Tm [2]: 52.8 °C

GGCTGCGGAAACGTAGCC ((((.((....)).))))
folding enthalpy [1]: -50.1 kcal/mol
Tm [2]: 61 °C

GGCTGGCGAAAGCCCGCC (((.(((....))).)))
folding enthalpy [1]: -22.6 kcal/mol
Tm [2]: 63 °C

GGCTGGGGAAACCCAGTC (.(((((....))))).)
folding enthalpy [1]: -41.6 kcal/mol
Tm [2]: 55.8 °C

GGCTGGGGAAACTCAGCC (((((.(....).)))))
folding enthalpy [1]: -38.7 kcal/mol
Tm [2]: 57 °C

GGCTGTGGAAACACAGTC (.(((((....))))).)
folding enthalpy [1]: -28.2 kcal/mol
Tm [2]: 54.2 °C

GGCTTACGAAAGTAGCC (((.(((....))))))
folding enthalpy [1]: -34.1 kcal/mol
Tm [2]: 55.5 °C

GGCTTACGAAAGTATGCC (((.(((....))).)))
folding enthalpy [1]: -45.2 kcal/mol
Tm [2]: 56.8 °C
